Experimental findings from ChEMBL document CHEMBL4373712, “Bioactivatable Pseudotripeptidization of Cyclic Dipeptides To Increase the Affinity toward Oligopeptide Transporter 1 for Enhanced Oral Absorption: An Application to Cyclo(l-Hyp-l-Ser) (JBP485)” (J Med Chem, 2019) are described below.

Each structure is given as a SMILES string. Active and inactive are the calls of the source. The rule behind the calls is not given here.

A short description of series [1]: AUC (0 to t) in Sprague-Dawley rat assessed as JBP485 level at 12 mg/kg equiv of JBP485 administered orally by UPLC-MS/MS analysis. The settings on record: in vivo, po. Format: ADME, organism-based. The method in brief: (§1)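 Male SD rats, 200-250 g, fasted 12 h with water, n=6. Oral dose of 12 mg/kg as JBP485 equivalent; dose-effect arms at 12 and 100 mg/kg. JBP485 given iv at 6 mg/kg as the reference. Jugular blood taken at 0.083-10 h. Plasma JBP485 by UPLC-MS/MS. Absolute F = (AUCpo×Div)/(AUCiv×Dpo)×100%, using AUC0-t.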

The nature of series [2]: Terminal half-life in Sprague-Dawley rat assessed as JBP485 level at 12 mg/kg equiv of JBP485 administered orally by UPLC-MS/MS analysis. Format: ADME, organism-based. The settings on record: in vivo, po. The method in brief: (§2)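 Fasted male SD rats (200–250 g), oral 12 mg/kg (prodrugs calculated as JBP485). Jugular blood 0.083–10 h, centrifuged, plasma JBP485 by UPLC-MS/MS; n=6.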

Series [3] can be described thus: AUC (0 to t) in Beagle dog assessed as JBP485 level at 12 mg/kg equiv of JBP485 administered orally by UPLC-MS/MS analysis. The settings on record: in vivo, po. Format: ADME, organism-based, Canis lupus familiaris. The method in brief: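 Male beagle dogs, 2 years old, 8-10 kg, n=6. Single oral dose of 12 mg/kg (prodrug dosed as JBP485 equivalent) given in aqueous solution. Jugular venipuncture blood taken at 0.167-8 h into sodium heparin tubes. Plasma JBP485 measured by UPLC-MS/MS; AUC0-t and Cmax from the concentration-time profiles.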

In series [4] the test system is Rattus norvegicus. Description: Anti-hepatitis activity in ANIT-induced Sprague-Dawley rat model of liver injury assessed as reduction in serum aspartate aminotransferase level at 3.125 to 25 mg/kg, po administered 30 mins prior to ANIT challenge and subsequent dosing at 8, 22, 32, and 46 hrs post ANIT challenge and measured 48 hrs post ANIT challenge. Format: functional, organism-based. In outline:
(§3)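 ANIT (50 mg/kg ip, olive oil) cholestatic liver injury in male SD rats, 6 per group. Oral or ip dosing (UDCA 100 mg/kg po in CMC-Na) at 30 min before and 8, 22, 32 and 46 h after ANIT. Serum collected at 48 h from the abdominal aorta; ALT and AST activities measured with kits.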

Series [5] deals with Rattus norvegicus. Description: Anti-hepatitis activity in ANIT-induced Sprague-Dawley rat model of liver injury assessed as reduction in serum alanine aminotransferase level at 3.125 to 25 mg/kg, po administered 30 mins prior to ANIT challenge and subsequent dosing at 8, 22, 32, and 46 hrs post ANIT challenge and measured 48 hrs post ANIT challenge. The format is functional, organism-based. In outline: as §3

The nature of series [6]: Cmax in Sprague-Dawley rat at 6 mg/kg, iv by UPLC-MS/MS analysis. Format: ADME, organism-based. Further details: dose 6 mg/kg, route intravenous. The note with it: in vivo. In outline:
as §1

Series [7] can be described thus: Terminal half-life in Sprague-Dawley rat at 6 mg/kg, iv by UPLC-MS/MS analysis. Format: ADME, organism-based. The settings on record: in vivo, read-out: beta t1/2 (converted). In outline:
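Fasted male SD rats given JBP485 6 mg/kg intravenously. Jugular blood sampled 0.083–10 h, plasma by UPLC-MS/MS; n=6.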

Series [8] in a line: Tmax in Sprague-Dawley rat at 12 mg/kg, po by UPLC-MS/MS analysis. The format is ADME, organism-based. The settings on record: in vivo. The method in brief:
as §2

Series [9] can be described thus: Oral bioavailability in Sprague-Dawley rat at 12 mg/kg by UPLC-MS/MS analysis. The format is ADME, organism-based. The note with it: in vivo. The method in brief:
as §1

A short description of series [10]: Terminal half life in Beagle dog at 12 mg/kg, po by UPLC-MS/MS analysis. The format is ADME, organism-based, Canis lupus familiaris. The note with it: in vivo, read-out: beta t1/2 (converted). The method in brief: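 Male beagle dogs, 2 years old, 8–10 kg, dosed orally at 12 mg/kg (prodrug calculated as JBP485) in aqueous solution. Jugular blood taken 0.167–8 h into heparin, centrifuged, plasma JBP485 by UPLC-MS/MS; n=6.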

Series [11] deals with Rattus norvegicus. Description: Anti-hepatitis activity in ANIT-induced Sprague-Dawley rat model of liver injury assessed as reduction in liver necrosis at 6.25 to 25 mg/kg, po administered 30 mins prior to ANIT challenge and subsequent dosing at 8, 22, 32, and 46 hrs post ANIT challenge and measured 48 hrs post ANIT challenge by H and E staining-based assay. Format: functional, organism-based. In outline:
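ANIT 50 mg/kg ip liver-injury model in male SD rats, 6 per group. Oral or ip treatment at 30 min before and 8, 22, 32 and 46 h after ANIT. Liver excised at 48 h, fixed in 4% formalin, stained with H&E, and examined microscopically for hepatocellular edema and necrosis.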

Series [12] relates to Rattus norvegicus. Description: Anti-hepatitis activity in ANIT-induced Sprague-Dawley rat model of liver injury assessed as reduction in serum alanine aminotransferase level at 6.25 to 12.5 mg/kg, ip administered 30 mins prior to ANIT challenge and subsequent dosing at 8, 22, 32, and 46 hrs post ANIT challenge and measured 48 hrs post ANIT challenge. Format: functional, organism-based. In outline:
as §3

Series [13] has as its system Rattus norvegicus. Description: Anti-hepatitis activity in ANIT-induced Sprague-Dawley rat model of liver injury assessed as reduction in serum aspartate aminotransferase level at 6.25 to 12.5 mg/kg, ip administered 30 mins prior to ANIT challenge and subsequent dosing at 8, 22, 32, and 46 hrs post ANIT challenge and measured 48 hrs post ANIT challenge. The format is functional, organism-based. The method in brief: as §3

The test system of series [14] is Rattus norvegicus. Description: Anti-hepatitis activity in ANIT-induced Sprague-Dawley rat model of liver injury assessed as reduction in serum alanine aminotransferase level at 6.25 to 25 mg/kg, po administered 30 mins prior to ANIT challenge and subsequent dosing at 8, 22, 32, and 46 hrs post ANIT challenge and measured 48 hrs post ANIT challenge. Format: functional, organism-based. In outline: as §3

The test system of series [15] is Rattus norvegicus. The series is described as follows: Anti-hepatitis activity in ANIT-induced ip dosed Sprague-Dawley rat model of cholestasis assessed as reduction in serum total bilirubin level administered 30 mins prior to ANIT challenge and subsequent dosing at 8, 22, 32, and 46 hrs post ANIT challenge and measured 48 hrs post ANIT challenge. The format is functional, organism-based. In outline: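 Male SD rats, 6 weeks old, fasted 12 h, 6 per group. Cholestasis induced by ANIT 50 mg/kg ip in olive oil. Test agents were given in water; UDCA 100 mg/kg was given orally in CMC-Na. Dosing at 30 min before and 8, 22, 32 and 46 h after ANIT. Serum taken from the abdominal aorta under chloral hydrate anesthesia at 48 h; total bilirubin measured with an assay kit.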

Series [16] in a line: AUC (0 to t) in Sprague-Dawley rat assessed as JBP485 level at 100 mg/kg, po by LC-MS/MS analysis. Format: ADME, organism-based. The note with it: in vivo. In outline: as §1
Series [17] in a line: Terminal half life in Sprague-Dawley rat assessed as JBP485 level at 100 mg/kg, po by LC-MS/MS analysis. Format: ADME, organism-based. The note with it: in vivo. In outline: (§4)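 Male SD rats (200–250 g) fasted 12 h, given JBP485 or prodrug (calculated as JBP485) orally at 12 or 100 mg/kg. Jugular blood sampled 0.083–10 h, plasma JBP485 by UPLC-MS/MS; n=6.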
The nature of series [18]: Tmax in Sprague-Dawley rat assessed as JBP485 level at 100 mg/kg, po by LC-MS/MS analysis. The format is ADME, organism-based. The note with it: in vivo. In outline: as §4
Series [19] in a line: Tmax in Sprague-Dawley rat assessed as JBP485 level at 12 mg/kg, po by LC-MS/MS analysis. The format is ADME, organism-based. The settings on record: in vivo. In outline: as §4

For the molecule `CC(C)[C@H](N)C(=O)OC[C@@H]1NC(=O)[C@@H]2C[C@@H](O)CN2C1=O`, the AUCt in series [1] came out at 194.47 nM/ml.hr; in [3], 233.25 nM/ml.hr. Also, in series [2], the “beta t1/2” value was 2.11 h. Also, the result in the series on Rattus norvegicus [4] and in the series on Rattus norvegicus [5] was Active.

A word on the Tmax: it is the time from dosing to the highest level. As a reminder, the bioavailability is dose-corrected exposure relative to a reference, in per cent. As for `O=C1N[C@@H](CO)C(=O)N2C[C@H](O)C[C@@H]12`, the Cmax in [6] turned out to be 334.91 nM/ml. The half-life is 1.13 h in series [7] and 5.23 h in [10]. Besides, the time of peak concentration (Tmax) was determined as 1.25 h in series [8], 1.5 h in series [18] and 1.25 h in series [19]. In [9], the bioavailability stood at 21%. The result with Rattus norvegicus [11], with Rattus norvegicus [12], in the series with Rattus norvegicus [13] and in the series on Rattus norvegicus [14] was Active. Further, in the series on Rattus norvegicus [15], the Activity entry is “Dose-dependent effect”. In addition, the AUCt in [16] turned out to be 324 µM·h. For the same molecule, the “beta t1/2” value in [17] was determined as 1.5 h.
